From ChEMBL document CHEMBL1142148, “Antibiotic susceptibility profile of bifidobacteria as affected by oxgall, acid, and hydrogen peroxide stress” (2007)
Values after ≈ are worked out from the molar mass of the structure shown.

Tests used:
[1] = system: Bifidobacterium animalis; assay: Antimicrobial activity against Bifidobacterium animalis ATCC 27536; format: functional
Method in brief: (§1)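 Broth microdilution in MRS plus 0.05% L-cysteine-HCl. Mid-log culture adjusted to OD650 0.1, giving about 2.5 × 10^4 to 5.0 × 10^4 CFU/well, then added to twofold serial dilutions of agent. Plates incubated anaerobically at 37°C for 18 h and read at OD650. MIC is the lowest concentration matching the uninoculated blank OD, taken as the median of four repeats.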

[2] = system: Bifidobacterium bifidum; assay: Antimicrobial activity against Bifidobacterium bifidum R0071; format: functional; method in brief: as §1
[3] = system: Bifidobacterium bifidum; assay: Antimicrobial activity against Bifidobacterium bifidum ATCC 15696; format: functional; method in brief: as §1
[4] = system: Bifidobacterium bifidum; assay: Antimicrobial activity against Bifidobacterium bifidum BB12; format: functional; method in brief: as §1
[5] = system: Bifidobacterium breve; assay: Antimicrobial activity against Bifidobacterium breve ATCC 15700; format: functional; method in brief: as §1
[6] = Antimicrobial activity against Bifidobacterium infantis ATCC 15697; format: functional, Bifidobacterium longum subsp. infantis; settings: Bifidobacterium longum; method in brief: as §1
[7] = system: Bifidobacterium longum; assay: Antimicrobial activity against Bifidobacterium longum ATCC 15708; format: functional; method in brief: as §1
[8] = system: Bifidobacterium longum; assay: Antimicrobial activity against Bifidobacterium longum R0175; format: functional; method in brief: as §1
[9] = system: Bifidobacterium longum; assay: Antimicrobial activity against Bifidobacterium longum P/N 601377; format: functional; method in brief: as §1
[10] = system: Bifidobacterium pseudolongum; assay: Antimicrobial activity against Bifidobacterium pseudolongum ATCC 25562; format: functional; method in brief: as §1
[11] = system: Bifidobacterium thermophilum; assay: Antimicrobial activity against Bifidobacterium thermophilum ATCC 25866; format: functional; method in brief: as §1
[12] = system: Bifidobacterium breve; assay: Antimicrobial activity against Bifidobacterium breve R0070; format: functional; method in brief: as §1
[13] = system: Bifidobacterium animalis; assay: Antimicrobial activity against 60 min 1 M HCl-stressed Bifidobacterium animalis ATCC 27536 after 18 hrs; format: functional
Method in brief: (§2)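 Mid-log MRS culture pelleted and resuspended in MRS broth brought to pH 2.0 with 1 M HCl, held anaerobically at 37°C for 60 min, then subcultured in MRS (pH 6.5) for 24 h anaerobically before MIC testing by broth microdilution (as for unstressed cells). Table footnote gives 18 h anaerobic regrowth after the stress. MIC is the median of four repetitions.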

[14] = system: Bifidobacterium bifidum; assay: Antimicrobial activity against 60 min 1 M HCl-stressed Bifidobacterium bifidum R0071 after 18 hrs; format: functional; method in brief: as §2
[15] = system: Bifidobacterium bifidum; assay: Antimicrobial activity against 60 min 1 M HCl-stressed Bifidobacterium bifidum BB12 after 18 hrs; format: functional; method in brief: as §2
[16] = system: Bifidobacterium breve; assay: Antimicrobial activity against 60 min 1 M HCl-stressed Bifidobacterium breve ATCC 15700 after 18 hrs; format: functional; method in brief: as §2
[17] = system: Bifidobacterium breve; assay: Antimicrobial activity against 60 min 1 M HCl-stressed Bifidobacterium breve R0070 after 18 hrs; format: functional; method in brief: as §2
[18] = Antimicrobial activity against 60 min 1 M HCl-stressed Bifidobacterium infantis ATCC 15697 after 18 hrs; format: functional, Bifidobacterium longum subsp. infantis; settings: Bifidobacterium longum; method in brief: as §2
[19] = system: Bifidobacterium longum; assay: Antimicrobial activity against 60 min 1 M HCl-stressed Bifidobacterium longum ATCC 15707 after 18 hrs; format: functional; method in brief: as §2
[20] = system: Bifidobacterium longum; assay: Antimicrobial activity against 60 min 1 M HCl-stressed Bifidobacterium longum R0175 after 18 hrs; format: functional; method in brief: as §2
[21] = system: Bifidobacterium longum; assay: Antimicrobial activity against 60 min 1 M HCl-stressed Bifidobacterium longum P/N 601377 after 18 hrs; format: functional; method in brief: as §2
[22] = system: Bifidobacterium pseudolongum; assay: Antimicrobial activity against 60 min 1 M HCl-stressed Bifidobacterium pseudolongum ATCC 25562 after 18 hrs; format: functional; method in brief: as §2
[23] = system: Bifidobacterium thermophilum; assay: Antimicrobial activity against 60 min 1 M HCl-stressed Bifidobacterium thermophilum ATCC 25866 after 18 hrs; format: functional; method in brief: as §2
[24] = system: Bifidobacterium animalis; assay: Antimicrobial activity against 90 mins oxgall-stressed Bifidobacterium animalis ATCC 27536 after 18 hrs; format: functional
Method in brief: (§3)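 Cells pelleted from mid-log MRS culture and resuspended in MRS (initial pH 6.5) with 0.3% (wt/vol) oxgall for 90 min anaerobically at 37°C. They were then regrown in MRS pH 6.5 for 24 h (footnote: 18 h) anaerobically and tested for MIC by the same broth microdilution assay. Median of four repetitions.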

[25] = system: Bifidobacterium bifidum; assay: Antimicrobial activity against 90 mins oxgall-stressed Bifidobacterium bifidum R0071 after 18 hrs; format: functional; method in brief: as §3
[26] = system: Bifidobacterium bifidum; assay: Antimicrobial activity against 90 mins oxgall-stressed Bifidobacterium bifidum ATCC 15696 after 18 hrs; format: functional; method in brief: as §3
[27] = system: Bifidobacterium bifidum; assay: Antimicrobial activity against 90 mins oxgall-stressed Bifidobacterium bifidum BB12 after 18 hrs; format: functional; method in brief: as §3
[28] = system: Bifidobacterium breve; assay: Antimicrobial activity against 90 mins oxgall-stressed Bifidobacterium breve ATCC 15700 after 18 hrs; format: functional; method in brief: as §3
[29] = system: Bifidobacterium breve; assay: Antimicrobial activity against 90 mins oxgall-stressed Bifidobacterium breve R0070 after 18 hrs; format: functional; method in brief: as §3
[30] = Antimicrobial activity against 90 mins oxgall-stressed Bifidobacterium infantis ATCC 15697 after 18 hrs; format: functional, Bifidobacterium longum subsp. infantis; settings: Bifidobacterium longum; method in brief: as §3
[31] = system: Bifidobacterium longum; assay: Antimicrobial activity against 90 mins oxgall-stressed Bifidobacterium longum ATCC 15707 after 18 hrs; format: functional; method in brief: as §3
[32] = system: Bifidobacterium longum; assay: Antimicrobial activity against 90 mins oxgall-stressed Bifidobacterium longum ATCC 15708 after 18 hrs; format: functional; method in brief: as §3
[33] = system: Bifidobacterium longum; assay: Antimicrobial activity against Bifidobacterium longum ATCC 15707; format: functional; method in brief: as §1
[34] = system: Bifidobacterium longum; assay: Antimicrobial activity against 90 mins oxgall-stressed Bifidobacterium longum R0175 after 18 hrs; format: functional; method in brief: as §3
[35] = system: Bifidobacterium longum; assay: Antimicrobial activity against 90 mins oxgall-stressed Bifidobacterium longum P/N 601377 after 18 hrs; format: functional; method in brief: as §3
[36] = system: Bifidobacterium pseudolongum; assay: Antimicrobial activity against 90 mins oxgall-stressed Bifidobacterium pseudolongum ATCC 25562 after 18 hrs; format: functional; method in brief: as §3
[37] = system: Bifidobacterium thermophilum; assay: Antimicrobial activity against 90 mins oxgall-stressed Bifidobacterium thermophilum ATCC 25866 after 18 hrs; format: functional; method in brief: as §3
[38] = system: Bifidobacterium animalis; assay: Antimicrobial activity against 90 mins hydrogen peroxide-stressed Bifidobacterium animalis ATCC 27536 after 18 hrs; format: functional
Method in brief: (§4)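 Stress applied for 90 min at 37°C under anaerobic conditions, using MRS (initial pH 6.5) containing H2O2 at each strain's own inhibitory concentration. The H2O2 level was set beforehand by microplate tolerance testing. Challenged cells were regrown in MRS for 24 h (footnote: 18 h) before MIC testing by broth microdilution. Median of four repetitions.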

[39] = system: Bifidobacterium bifidum; assay: Antimicrobial activity against 90 mins hydrogen peroxide-stressed Bifidobacterium bifidum R0071 after 18 hrs; format: functional; method in brief: as §4
[40] = system: Bifidobacterium bifidum; assay: Antimicrobial activity against 90 mins hydrogen peroxide-stressed Bifidobacterium bifidum BB12 after 18 hrs; format: functional; method in brief: as §4
[41] = system: Bifidobacterium breve; assay: Antimicrobial activity against 90 mins hydrogen peroxide-stressed Bifidobacterium breve ATCC 15700 after 18 hrs; format: functional; method in brief: as §4
[42] = system: Bifidobacterium breve; assay: Antimicrobial activity against 90 mins hydrogen peroxide-stressed Bifidobacterium breve R0070 after 18 hrs; format: functional; method in brief: as §4
[43] = system: Bifidobacterium longum; assay: Antimicrobial activity against 90 mins hydrogen peroxide-stressed Bifidobacterium longum ATCC 15707 after 18 hrs; format: functional; method in brief: as §4
[44] = system: Bifidobacterium longum; assay: Antimicrobial activity against 90 mins hydrogen peroxide-stressed Bifidobacterium longum ATCC 15708 after 18 hrs; format: functional; method in brief: as §4
[45] = system: Bifidobacterium longum; assay: Antimicrobial activity against 90 mins hydrogen peroxide-stressed Bifidobacterium longum R0175 after 18 hrs; format: functional; method in brief: as §4
[46] = system: Bifidobacterium longum; assay: Antimicrobial activity against 90 mins hydrogen peroxide-stressed Bifidobacterium longum P/N 601377 after 18 hrs; format: functional; method in brief: as §4
[47] = system: Bifidobacterium thermophilum; assay: Antimicrobial activity against 90 mins hydrogen peroxide-stressed Bifidobacterium thermophilum ATCC 25866 after 18 hrs; format: functional; method in brief: as §4

**Q.** For CN[C@H](CC(C)C)C(=O)N[C@H]1C(=O)N[C@@H](CC(N)=O)C(=O)N[C@H]2C(=O)N[C@H]3C(=O)N[C@H](C(=O)N[C@H](C(=O)O)c4cc(O)cc(O)c4-c4cc3ccc4O)[C@H](O)c3ccc(c(Cl)c3)Oc3cc2cc(c3O[C@@H]2O[C@H](CO)[C@@H](O)[C@H](O)[C@H]2O[C@H]2C[C@](C)(N)[C@H](O)[C@H](C)O2)Oc2ccc(cc2Cl)[C@H]1O [VANCOMYCIN], which MIC [1] is on record?
**A.** 500 µg/mL (≈ 345 µM)

**Q.** And the MIC [2]?
**A.** 500 µg/mL (≈ 345 µM)

**Q.** What about the MIC [3] of the same compound?
**A.** > 500 µg/mL

**Q.** And the MIC [4]?
**A.** > 500 µg/mL

**Q.** What about the MIC [5] of the same compound?
**A.** > 500 µg/mL

**Q.** And the MIC [6]?
**A.** > 500 µg/mL

**Q.** And the MIC [7]?
**A.** 500 µg/mL (≈ 345 µM)

**Q.** And the MIC [8]?
**A.** 500 µg/mL (≈ 345 µM)

**Q.** And the MIC [9]?
**A.** > 500 µg/mL

**Q.** And the MIC [10]?
**A.** > 500 µg/mL

**Q.** And the MIC [11]?
**A.** > 500 µg/mL

**Q.** And the MIC [12]?
**A.** 500 µg/mL (≈ 345 µM)

**Q.** What about the MIC [13] of the same compound?
**A.** > 500 µg/mL

**Q.** What about the MIC [14] of the same compound?
**A.** > 500 µg/mL

**Q.** And the MIC [15]?
**A.** > 500 µg/mL

**Q.** And the MIC [16]?
**A.** > 500 µg/mL

**Q.** What about the MIC [17] of the same compound?
**A.** > 500 µg/mL

**Q.** What about the MIC [18] of the same compound?
**A.** 0.98 µg/mL (≈ 0.676 µM)

**Q.** And the MIC [19]?
**A.** > 500 µg/mL

**Q.** What about the MIC [20] of the same compound?
**A.** 0.98 µg/mL (≈ 0.676 µM)

**Q.** What about the MIC [21] of the same compound?
**A.** > 500 µg/mL

**Q.** What about the MIC [22] of the same compound?
**A.** 0.98 µg/mL (≈ 0.676 µM)

**Q.** What about the MIC [23] of the same compound?
**A.** > 500 µg/mL

**Q.** And the MIC [24]?
**A.** 1.9 µg/mL (≈ 1.31 µM)

**Q.** And the MIC [25]?
**A.** > 500 µg/mL

**Q.** What about the MIC [26] of the same compound?
**A.** > 500 µg/mL

**Q.** And the MIC [27]?
**A.** > 500 µg/mL

**Q.** And the MIC [28]?
**A.** > 500 µg/mL

**Q.** And the MIC [29]?
**A.** > 500 µg/mL

**Q.** What about the MIC [30] of the same compound?
**A.** 0.98 µg/mL (≈ 0.676 µM)

**Q.** And the MIC [31]?
**A.** > 500 µg/mL

**Q.** What about the MIC [32] of the same compound?
**A.** 0.98 µg/mL (≈ 0.676 µM)

**Q.** And the MIC [33]?
**A.** 500 µg/mL (≈ 345 µM)

**Q.** What about the MIC [34] of the same compound?
**A.** > 500 µg/mL

**Q.** What about the MIC [35] of the same compound?
**A.** > 500 µg/mL

**Q.** What about the MIC [36] of the same compound?
**A.** 0.98 µg/mL (≈ 0.676 µM)

**Q.** And the MIC [37]?
**A.** > 500 µg/mL

**Q.** And the MIC [38]?
**A.** > 500 µg/mL

**Q.** And the MIC [39]?
**A.** > 500 µg/mL

**Q.** What about the MIC [40] of the same compound?
**A.** > 500 µg/mL

**Q.** What about the MIC [41] of the same compound?
**A.** > 500 µg/mL

**Q.** And the MIC [42]?
**A.** > 500 µg/mL

**Q.** And the MIC [43]?
**A.** > 500 µg/mL

**Q.** And the MIC [44]?
**A.** > 500 µg/mL

**Q.** And the MIC [45]?
**A.** > 500 µg/mL

**Q.** What about the MIC [46] of the same compound?
**A.** > 500 µg/mL

**Q.** What about the MIC [47] of the same compound?
**A.** > 500 µg/mL
